Rows were chosen to be rich in hits. Some 1.3% of all compounds tested hit in one or more screens of this group.
NS3 helicase inh: inhibitors of HCV NS3 helicase, primary screen, biochemical, Cy5 molecular beacon fluorescence; NS3 helicase DNA unwinding; inhibition, % at 10.9 µM; 0.56% of 290,000 active;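 active = inhibition above the mean of all tested compounds plus 3 SD, set per campaign, cut at about 35% in these data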;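 note: 0% = DMSO wells and 100% = thioflavine S control wells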
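System: HCV NS3 helicase fragment; control set: DMSO and thioflavine S; technique: Cy5 fluorescence at 0 and 60 min, beacon hairpin quenching; reagent: beacon DNA duplex substrate plus ATP; replicates: singlicate; schedule: 1 h reaction at 25 °C, ATP-initiated; medium: MOPS buffer pH 6.5 with MgCl2, DTT, Tween20, BSA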
Lipid droplet: inhibitors of hepatocyte lipid droplet formation, primary screen, imaging, high-throughput imaging, BODIPY stain | 0.4% of 240,000 active | AML12 mouse hepatocytes, oleate lipid droplets | inhibition, % at 6.5 µM;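 active = lipid droplet intensity inhibited by at least 50%, with more than 500 cells counted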
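Assay system: AML12 hepatocytes (mouse) / Also added: 100 µM oleic acid challenge / Times: overnight treatment with compound plus oleate / Detection: high-content imaging of BODIPY-stained droplets and DAPI nuclei / Evaluation: % inhibition of lipid droplet signal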
Tb MetRS inh: T. brucei MetRS inhibitors, primary screen, biochemical, luminescence. inhibition, % at 11.9 µM. purified T. brucei MetRS, ATP depletion, Kinase-Glo luminescence. 0.4% of 360,000 active. AID 624268, 2012. methionyl-tRNA synthetase (Trypanosoma brucei brucei);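 active = inhibition above a per-plate cutoff of the control wells' mean inhibition plus 3 SD, cut at about 5.5% in these data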;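 note: 0% = DMSO wells median and 100% = median of wells with control inhibitor compound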
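Test system: purified T. brucei MetRS enzyme. Also added: ATP, methionine and E. coli bulk tRNA substrates. Compound: 11.9 µM single point. Schedule: 15 min enzyme-compound preincubation, 2 h reaction, 10 min detection, 25 °C. Signal: luciferase luminescence of residual ATP, Kinase-Glo. Evaluation: percent inhibition versus plate control medians. Controls: DMSO wells, low control.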
HCV core dimer: inhibitors of HCV core protein dimerization, primary screen, biochemical, TR-FRET, high-throughput; TR-FRET GST/Flag-core106 dimerization, 1536-well; AID 1899, 2009; inhibition, % at 5 µM; 0.33% of 300,000 active;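 active = inhibition above the mean of all tested compounds plus 3 SD, set per screening campaign, cut at about 45% in these data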
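Assay system: tagged HCV core106 pair (GST and Flag); medium: KF-containing HEPES buffer, pH 7.45, DTT, CHAPS, BSA; also added: Eu donor and XL665 acceptor anti-tag antibodies; dosing: 5 µM single dose; timing: compound-protein-antibody incubation 4 h at 22.5 °C; signal: TR-FRET 671 and 617 nm emission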
NS3 hel confirm: HCV NS3 helicase inhibitors, retest, confirmation, biochemical, Cy5 molecular beacon fluorescence, triplicate | shares compounds with NS3 helicase inh | NS3 helicase DNA unwinding | inhibition, % at 10.9 µM | 31% of 1,600 active | AID 1943, 2009;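 active = inhibition above the mean of all tested compounds plus 3 SD, cutoff set per campaign, cut at about 36% in these data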
DNA FID counter: compounds displacing fluorescent DNA intercalator, artefact control for HCV NS3 helicase inhibitor project, biochemical, FID fluorescence, triplicate. AID 1945, 2009. DNA fluorescent intercalator displacement. inhibition, % at 7.9 µM. shares compounds with NS3 helicase inh. 4% of 1,600 active; in the data active = inhibition above about 37%;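 note: 0% = vehicle and 100% = reference compound; higher means more displacement of ethidium bromide from the DNA hairpin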
FID counter DR: compounds displacing fluorescent intercalator from DNA, dose response, counter-screen for HCV NS3 helicase inhibitor project, biochemical, fluorescence. IC50, µM. fluorescent intercalator displacement from DNA. AID 2172, 2009. 120 tested, under 10 active. shares compounds with NS3 helicase inh; call rule not given here
* hit, by the source's call; nt = not tested or not shown.

SMILES	NS3 helicase inh	Lipid droplet	Tb MetRS inh	HCV core dimer	NS3 hel confirm	DNA FID counter	others
COc1ccc2nc(NC(=O)c3ccc([N+](=O)[O-])o3)sc2c1	64*	-8	0	28	7	10
Cc1cc2c(cc1C)-n1nnnc1C(N1CCN(c3ncccc3C#N)CC1)C(=O)N2 (stereo not drawn)	nt	nt	-1	nt	nt	nt
CN(C(=O)c1cccc(C(F)(F)F)c1)C1CCCc2ccccc21 (stereo not drawn)	7	-20	0	1	nt	nt
COc1ccc(/C=N\NC(=O)c2cc(O)c(O)c(O)c2)cc1COc1ccc(C(=O)OCC(C)C)cc1	39*	-1	1	22	56*	-9	FID counter DR=>79
COc1ccc(NC(=O)c2cc(-c3ccco3)nc3ccccc23)cc1S(=O)(=O)N1CCOCC1	54*	-5	-1	81*	73*	14
CCCCn1c(NC(=O)c2ccco2)c(S(=O)(=O)c2ccc(C)cc2)c2nc3ccccc3nc21	3	-14	3	nt	nt	nt
COc1ccc(N2CCN(C(=O)c3ccc4c(c3)NC(=O)C(CSCc3cccc(F)c3)N4)CC2)cc1 (stereo not drawn)	14	5	nt	34	nt	nt
CN(C)c1ccc(NC(=O)CSc2nnc(-c3ccco3)c(-c3ccco3)n2)cc1	26	-5	0	38	nt	nt
Cc1ccc(F)cc1C(=O)N1CCCC(C)(C(=O)NS(=O)(=O)C2CC2)C1 (stereo not drawn)	nt	nt	0	nt	nt	nt
CC1CCC2C(C1)OS(=O)(=O)NC2(C)C (stereo not drawn)	41*	0	nt	-5	1	-2
COc1cc(/C=N/NC(=O)CSc2cc(C)c(Br)cc2C)ccc1O	-11	1	0	4	nt	nt
COCCN1C(=O)CN(S(C)(=O)=O)CC1(C)C(=O)NC(C)C (stereo not drawn)	nt	nt	-1	nt	nt	nt
CCOc1ccccc1N1C(=O)CC(Nc2ccc(N3CCOCC3)cc2)C1=O (stereo not drawn)	42*	nt	1	4	1	-11
Cc1ccc2nc(SCc3ccc([N+](=O)[O-])cc3)nc(C)c2c1	1	-13	0	3	nt	nt
CC(=O)C1=C(O)C(=O)N(c2cc(C(C)(C)C)on2)C1c1ccc(Br)cc1 (stereo not drawn)	38*	nt	-1	5	68*	-12
COc1cc2c(cc1OC)C(=NO)CCCC2	nt	nt	0	nt	nt	nt
COc1ccccc1C(=O)CC(=O)C(=O)Nc1cccc([N+](=O)[O-])c1C	37*	nt	0	5	-33	-17
COc1ccc(NC(=O)CCC(=O)N2CCOCC2)c([N+](=O)[O-])c1	7	-6	0	-2	nt	nt
Cc1ccc(-c2ccc(/C=N/N=C3/NC(=O)C(CC(=O)O)S3)o2)c([N+](=O)[O-])c1 (stereo not drawn)	7	1	1	-2	nt	nt
COCCn1c(=NC(=O)c2cc(-c3cccs3)nc3ccccc23)sc2cc(S(N)(=O)=O)ccc21	64*	4	-1	-31	-3	0
O=c1cc(O)nc(SCc2ccccc2)n1-c1ccc(F)cc1	59*	nt	0	8	-2	-22
Cc1ccc(S(=O)(=O)NN2C(=O)/C(=C/c3cccn3C)SC2=S)cc1	50*	-1	nt	0	60*	8
COc1cccc(NC(=S)Nc2cccc3ccccc23)c1	49*	0	0	9	2	-6
CCOC(=O)C(=CNc1ccc(-c2ccco2)c(Cl)c1)C(=O)OCC	42*	34	0	13	14	-27
CCCOc1ccc(NC(=O)C2CC(=O)N3CCCN=C3S2)cc1 (stereo not drawn)	1	6	0	7	nt	nt
SMILES	NS3 helicase inh	Lipid droplet	Tb MetRS inh	HCV core dimer	NS3 hel confirm	DNA FID counter	others
COCCOC(=O)c1[nH]c2c(c1C)C(=O)CC(c1ccco1)C2 (stereo not drawn)	47*	-40	0	42	-6	2
CCOC(=O)C(=CNc1ccc(C(F)(F)F)cc1Cl)C(=O)OCC	-7	1	-1	4	nt	nt
CC(C)CNC(=O)CCCSc1nc2ccccc2[nH]1	3	2	-1	-8	nt	nt
COc1ccc(N2CCN(C(=O)c3ccc(C)cc3)CC2)c([N+](=O)[O-])c1	-10	3	2	9	nt	nt
O=C(COC(=O)/C=C/c1ccco1)Nc1ncc(C(F)(F)F)cc1Cl	55*	0	0	24	7	-18
O=C(Nc1ccccc1N1CCOCC1)c1cccnc1Cl	53*	17	-1	0	-18	-4
O=C(N/N=C/c1ccc(Cl)cc1)Nc1ccccc1	-3	nt	-1	1	nt	nt
CCOc1ccc(CN(CC)C(=O)Cc2c[nH]c3ccccc23)cc1OC	-1	-5	0	0	nt	nt
Fc1ccc(NC(=S)Nc2cccc3ccccc23)cc1F	44*	-3	0	2	10	6
Clc1ccc(-c2csc(NNC3=NCCCCC3)n2)cc1	-12	nt	-2	-8	nt	nt
CCCCCNC(=O)C(CCc1ccccc1)n1c(=O)c(-c2ccccc2)nc2ccccc21 (stereo not drawn)	nt	nt	0	nt	nt	nt
COc1ccc(/C=N/NC(=O)c2cccc(NC(=O)c3ccccc3Cl)c2)cc1	61*	-28	0	-13	8	-36
Cc1ccc(S(=O)(=O)NN2C(=O)/C(=C/c3ccc(C(=O)O)cc3)SC2=S)cc1	37*	8	-1	4	-19	-7
COc1cc2c(cc1OCc1ccccc1)/C(=C/C(=O)OCc1ccccc1)OC2	nt	nt	-1	nt	nt	nt
CC(=O)c1sc2nc(CSc3nnnn3-c3ccccc3)[nH]c(=O)c2c1C	36*	-9	0	74*	5	13
N#CC1=C(N)Oc2c(O)cc3ccccc3c2C1c1ccsc1 (stereo not drawn)	38*	10	0	18	-10	19
Cc1cc(C(=O)CSc2nnnn2-c2ccccc2)c(C)n1-c1ccc2c(c1)OCO2	37*	6	0	15	5	-14
COCCNC(=O)c1cc2c(=O)[nH]c3ccccc3c2s1	70*	-1	-1	6	-8	4
CCOC(=O)c1c(N)sc(=S)c2c1CCC2	58*	nt	0	45	28	4
